Data: ChEMBL document CHEMBL1147110, “Antifungal drug susceptibility profile of Pichia anomala isolates from patients presenting with nosocomial fungemia” (2007)

What was measured:
Assay type in all cases: functional
Wickerhamomyces anomalus [1] = assay: Antimicrobial susceptibility of Pichia anomala from nosocomial fungemia patient assessed as percent susceptible isolates at 0.015 ug/ml by EUCAST method
Outline: (§1)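 EUCAST broth microdilution on the same 58 P. anomala isolates (52 bloodstream isolates from Brazil, Argentina and Spain; 6 from USA). MICs were read spectrophotometrically at 530 nm after 24 h incubation. Endpoints were complete or nearly complete (≥95%) inhibition for amphotericin B, and ≥50% inhibition for azoles and caspofungin, relative to drug-free control. Isolates were tallied as cumulative % per MIC.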

Wickerhamomyces anomalus [2] = assay: Antimicrobial susceptibility of Pichia anomala from nosocomial fungemia patient assessed as percent susceptible isolates at 0.03 ug/ml by EUCAST method; outline: as §1
Wickerhamomyces anomalus [3] = assay: Antimicrobial susceptibility of Pichia anomala from nosocomial fungemia patient assessed as percent susceptible isolates at 0.06 ug/ml by EUCAST method; outline: as §1
Wickerhamomyces anomalus [4] = assay: Antimicrobial susceptibility of Pichia anomala from nosocomial fungemia patient assessed as percent susceptible isolates at 0.12 ug/ml by EUCAST method; outline: as §1
Wickerhamomyces anomalus [5] = assay: Antimicrobial susceptibility of Pichia anomala from nosocomial fungemia patient assessed as percent susceptible isolates at 0.25 ug/ml by EUCAST method
Outline: (§2)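 58 P. anomala isolates (52 unrelated bloodstream isolates from Brazil, Argentina and Spain; 6 from unknown US clinical specimens). EUCAST broth microdilution, 24 h incubation, spectrophotometric reading at 530 nm. The MIC endpoint was ≥95% inhibition versus the drug-free control for the polyene and ≥50% for azoles and the echinocandin. Cumulative % of isolates inhibited at each MIC was recorded.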

Wickerhamomyces anomalus [6] = assay: Antimicrobial susceptibility of Pichia anomala from nosocomial fungemia patient assessed as percent susceptible isolates by CLSI method
Outline: as §2, with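 “CLSI” for “EUCAST”, “48” for “24”, “read” for “spectrophotometric reading”, “well” for “control”, “recorded, with susceptibility assigned by CLSI interpretive criteria.” for “recorded.”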

Wickerhamomyces anomalus [7] = assay: Antimicrobial susceptibility of Pichia anomala from nosocomial fungemia patient assessed as percent susceptible isolates by EUCAST method; outline: as §1
Wickerhamomyces anomalus [8] = assay: Antimicrobial susceptibility of Pichia anomala from nosocomial fungemia patient assessed as percent susceptible isolates at 0.015 ug/ml by CLSI method
Outline: (§3)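 CLSI broth microdilution on 58 P. anomala isolates: 52 unrelated bloodstream isolates (36 Brazil, 13 Argentina, 3 Spain) and 6 from unknown clinical specimens (USA). Fluconazole was tested at 0.12–64 µg/ml. MICs were read spectrophotometrically at 530 nm after 48 h. Endpoints were ≥95% inhibition vs drug-free control for amphotericin B, and ≥50% for azoles and caspofungin. Results are given as cumulative % of isolates at each MIC.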

Wickerhamomyces anomalus [9] = assay: Antimicrobial susceptibility of Pichia anomala from nosocomial fungemia patient assessed as percent susceptible isolates at 0.03 ug/ml by CLSI method; outline: as §3
Wickerhamomyces anomalus [10] = assay: Antimicrobial susceptibility of Pichia anomala from nosocomial fungemia patient assessed as percent susceptible isolates at 0.06 ug/ml by CLSI method; outline: as §3
Wickerhamomyces anomalus [11] = assay: Antimicrobial susceptibility of Pichia anomala from nosocomial fungemia patient assessed as percent susceptible isolates at 0.12 ug/ml by CLSI method
Outline: as §2, with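 “CLSI” for “EUCAST”, “48” for “24”, “read” for “spectrophotometric reading”, “well” for “control”, “recorded, with susceptibility assigned by CLSI interpretive criteria.” for “recorded.”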

Wickerhamomyces anomalus [12] = assay: Antimicrobial susceptibility of Pichia anomala from nosocomial fungemia patient assessed as percent susceptible isolates at 0.25 ug/ml by CLSI method; outline: as §3
Wickerhamomyces anomalus [13] = assay: Antimicrobial susceptibility of Pichia anomala from nosocomial fungemia patient assessed as percent susceptible isolates at 0.5 ug/ml by CLSI method
Outline: as §2, with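 “CLSI” for “EUCAST”, “48” for “24”, “read” for “spectrophotometric reading”, “well” for “control”, “recorded, with susceptibility assigned by CLSI interpretive criteria.” for “recorded.”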

Wickerhamomyces anomalus [14] = assay: Antimicrobial susceptibility of Pichia anomala from nosocomial fungemia patient assessed as percent susceptible isolates at 0.5 ug/ml by EUCAST method; outline: as §1
Wickerhamomyces anomalus [15] = assay: Antimicrobial susceptibility of Pichia anomala from nosocomial fungemia patient assessed as percent susceptible isolates at 1 ug/ml by EUCAST method; outline: as §1
Wickerhamomyces anomalus [16] = assay: Antimicrobial susceptibility of Pichia anomala from nosocomial fungemia patient assessed as percent susceptible isolates at 1 ug/ml by CLSI method; outline: as §3
Wickerhamomyces anomalus [17] = assay: Antimicrobial susceptibility of Pichia anomala from nosocomial fungemia patient assessed as percent susceptible isolates at 16 ug/ml by CLSI method
Outline: as §2, with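 “CLSI” for “EUCAST”, “48” for “24”, “read” for “spectrophotometric reading”, “well” for “control”, “recorded, with susceptibility assigned by CLSI interpretive criteria.” for “recorded.”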

Wickerhamomyces anomalus [18] = assay: Antimicrobial susceptibility of Pichia anomala from nosocomial fungemia patient assessed as percent susceptible isolates at 2 ug/ml by EUCAST method; outline: as §2
Wickerhamomyces anomalus [19] = assay: Antimicrobial susceptibility of Pichia anomala from nosocomial fungemia patient assessed as percent susceptible isolates at 4 ug/ml by EUCAST method; outline: as §2
Wickerhamomyces anomalus [20] = assay: Antimicrobial susceptibility of Pichia anomala from nosocomial fungemia patient assessed as percent susceptible isolates at 8 ug/ml by EUCAST method; outline: as §2
Wickerhamomyces anomalus [21] = assay: Antimicrobial susceptibility of Pichia anomala from nosocomial fungemia patient assessed as percent susceptible isolates at 16 ug/ml by EUCAST method; outline: as §2
Wickerhamomyces anomalus [22] = assay: Antimicrobial susceptibility of Pichia anomala from nosocomial fungemia patient assessed as percent susceptible isolates at 2 ug/ml by CLSI method
Outline: as §2, with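 “CLSI” for “EUCAST”, “48” for “24”, “read” for “spectrophotometric reading”, “well” for “control”, “recorded, with susceptibility assigned by CLSI interpretive criteria.” for “recorded.”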

Wickerhamomyces anomalus [23] = assay: Antimicrobial susceptibility of Pichia anomala from nosocomial fungemia patient assessed as percent susceptible isolates at 4 ug/ml by CLSI method
Outline: as §2, with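 “CLSI” for “EUCAST”, “48” for “24”, “read” for “spectrophotometric reading”, “well” for “control”, “recorded, with susceptibility assigned by CLSI interpretive criteria.” for “recorded.”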

Wickerhamomyces anomalus [24] = assay: Antimicrobial susceptibility of Pichia anomala from nosocomial fungemia patient assessed as percent susceptible isolates at 8 ug/ml by CLSI method
Outline: as §2, with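 “CLSI” for “EUCAST”, “48” for “24”, “read” for “spectrophotometric reading”, “well” for “control”, “recorded, with susceptibility assigned by CLSI interpretive criteria.” for “recorded.”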

Row | SMILES | Activity (Wickerhamomyces anomalus [1]) | Activity (Wickerhamomyces anomalus [2]) | Activity (Wickerhamomyces anomalus [3]) | Activity (Wickerhamomyces anomalus [4]) | Activity (Wickerhamomyces anomalus [5]) | Activity (Wickerhamomyces anomalus [6]) | Activity (Wickerhamomyces anomalus [7]) | Activity (Wickerhamomyces anomalus [8]) | Cumulative percent of isolates inhibited (Wickerhamomyces anomalus [9]) | Cumulative percent of isolates inhibited (Wickerhamomyces anomalus [10]) | Activity (Wickerhamomyces anomalus [11]) | Cumulative percent of isolates inhibited (Wickerhamomyces anomalus [12]) | Cumulative percent of isolates inhibited (Wickerhamomyces anomalus [13]) | Activity (Wickerhamomyces anomalus [14]) | Activity (Wickerhamomyces anomalus [15]) | Activity (Wickerhamomyces anomalus [16]) | other results
1 | C[C@@H](c1ncncc1F)[C@](O)(Cn1cncn1)c1ccc(F)cc1F [VORICONAZOLE] | 0% | 3.4% | 29.3% | 65.5% | 100% | 100% | 100% | 0% | 3.4% | 18.9% | 39.6% | 96.5% | 100% | – | – | – | –
2 | CCC(C)n1ncn(-c2ccc(N3CCN(c4ccc(OCC5COC(Cn6cncn6)(c6ccc(Cl)cc6Cl)O5)cc4)CC3)cc2)c1=O (stereo not given) [ITRACONAZOLE] | 0% | 0% | 7% | 39.5% | 91.2% | 36.2% | 39.6% | 1.7% | 0% | 12% | 36.1% | 74.1% | 96.5% | 98.2% | 100% | 100% | –
3 | OC(Cn1cncn1)(Cn1cncn1)c1ccc(F)cc1F [FLUCONAZOLE] | 0% | 0% | 0% | 0% | 0% | 96.6% | 93% | 0% | – | – | 0% | – | 0% | 0% | 0% | 0% | Activity (Wickerhamomyces anomalus [17]): 100%; Activity (Wickerhamomyces anomalus [18]): 22.4%; Activity (Wickerhamomyces anomalus [19]): 55.1%; Activity (Wickerhamomyces anomalus [20]): 96.5%; Activity (Wickerhamomyces anomalus [21]): 100%; Activity (Wickerhamomyces anomalus [9]): 0%; Activity (Wickerhamomyces anomalus [10]): 0%; Activity (Wickerhamomyces anomalus [12]): 0%; Activity (Wickerhamomyces anomalus [22]): 15.5%; Activity (Wickerhamomyces anomalus [23]): 56.8%; Activity (Wickerhamomyces anomalus [24]): 93%
4 | CC[C@H](C)C[C@H](C)CCCCCCCCC(=O)N[C@H]1C[C@@H](O)[C@@H](NCCN)NC(=O)[C@@H]2[C@@H](O)CCN2C(=O)[C@H]([C@H](O)CCN)NC(=O)[C@H]([C@H](O)[C@@H](O)c2ccc(O)cc2)NC(=O)[C@@H]2C[C@@H](O)CN2C(=O)[C@H]([C@@H](C)O)NC1=O [CASPOFUNGIN] | 0% | 12% | 70.6% | 100% | – | 100% | 100% | 0% | 1.7% | 17.2% | 84.5% | 100% | – | – | – | – | –
5 | C[C@@H]1[C@H](O)[C@@H](C)/C=C/C=C/C=C/C=C/C=C/C=C/C=C/[C@H](O[C@@H]2O[C@H](C)[C@@H](O)[C@H](N)[C@@H]2O)C[C@@H]2O[C@](O)(C[C@@H](O)C[C@@H](O)[C@H](O)CC[C@@H](O)C[C@@H](O)CC(=O)O[C@H]1C)C[C@H](O)[C@H]2C(=O)O [AMPHOTERICIN B] | 0% | 0% | 0% | 15.5% | 55.1% | 100% | 100% | 0% | 0% | 0% | 12% | 36% | 88% | 94.7% | 100% | 100% | –
